The M2OR odorant receptor database

Target: T1, Or1m1 (Mus musculus) (UniProt Q8VFM9)
T1 sequence (whole entry): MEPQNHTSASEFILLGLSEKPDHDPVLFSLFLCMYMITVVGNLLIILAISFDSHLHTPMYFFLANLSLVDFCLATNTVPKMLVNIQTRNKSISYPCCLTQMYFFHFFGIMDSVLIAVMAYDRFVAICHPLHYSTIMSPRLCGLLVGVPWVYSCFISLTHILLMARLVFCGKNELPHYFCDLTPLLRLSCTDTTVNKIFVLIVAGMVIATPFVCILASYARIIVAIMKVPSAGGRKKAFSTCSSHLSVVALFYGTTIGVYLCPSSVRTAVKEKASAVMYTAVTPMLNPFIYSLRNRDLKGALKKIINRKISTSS
Conditions: stereoisomer not certain
Outline: (§1)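 Whether a receptor–molecule pair is responsive (active) rests on the original authors' judgment that its measured signal was statistically different from baseline. Pairs without that judgment are non-responsive (inactive). Sources used varied assay methods, commonly transient luciferase assays in mammalian cell lines.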
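Also: active if original authors judged signal statistically different from baseline.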

Row | SMILES | odorant receptor agonist call
1 | CCCCCCCO | inactive
2 | CCCCCCO | inactive
3 | CC(C)=CCCC(C)=CCO | inactive
4 | CCCCC(=O)O | inactive
5 | CCCCCCCCCCCO | inactive
6 | O=C([O-])CCCCCCC(=O)[O-].[H+].[H+] | inactive
7 | CCCCCCCCCC(=O)[O-].[H+] | inactive
8 | CCCCC=O | inactive
9 | O=C([O-])CCCCCCCC(=O)[O-].[H+].[H+] | inactive
10 | CCCCCCCCCO | inactive

Target: T2, Or2c1 (Mus musculus) (UniProt P23275)
T2 sequence (whole entry): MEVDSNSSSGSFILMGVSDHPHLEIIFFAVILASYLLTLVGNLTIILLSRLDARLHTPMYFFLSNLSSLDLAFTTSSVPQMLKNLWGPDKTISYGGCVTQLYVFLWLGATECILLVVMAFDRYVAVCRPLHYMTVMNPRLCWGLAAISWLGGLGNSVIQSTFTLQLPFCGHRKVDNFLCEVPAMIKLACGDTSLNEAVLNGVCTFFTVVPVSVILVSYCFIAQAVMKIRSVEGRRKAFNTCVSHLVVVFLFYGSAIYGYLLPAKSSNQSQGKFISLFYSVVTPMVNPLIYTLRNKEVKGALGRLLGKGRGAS
Conditions: stereoisomer not certain
Outline: as §1

Row | SMILES | odorant receptor agonist call
11 | CCCCCCCO | inactive
12 | CCCCCCO | inactive
13 | CC(C)=CCCC(C)=CCO | inactive
14 | CCCC(C)=O | inactive
15 | CCCCC(=O)O | inactive
16 | CCCCCCCCCC(=O)[O-].[H+] | active
17 | CCCCCCCC(=O)[O-].[H+] | active
18 | CCCCCCCCCO | inactive

Target: T3, Or5ar1 (Mus musculus) (UniProt Q8VGS3)
T3 sequence (whole entry): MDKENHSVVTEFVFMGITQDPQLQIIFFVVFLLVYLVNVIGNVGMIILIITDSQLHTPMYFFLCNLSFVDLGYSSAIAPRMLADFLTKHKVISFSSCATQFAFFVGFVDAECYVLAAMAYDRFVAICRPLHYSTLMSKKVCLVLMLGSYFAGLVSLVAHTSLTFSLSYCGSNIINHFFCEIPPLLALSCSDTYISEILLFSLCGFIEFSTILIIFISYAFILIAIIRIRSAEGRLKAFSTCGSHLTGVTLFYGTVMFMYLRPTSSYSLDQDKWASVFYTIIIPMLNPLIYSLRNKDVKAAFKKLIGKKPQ
Conditions: stereoisomer not certain
Outline: as §1

Row | SMILES | odorant receptor agonist call
19 | CCCCCCCO | inactive
20 | CCCCCCO | inactive
21 | CC(C)=CCCC(C)=CCO | inactive
22 | CCCC(C)=O | inactive
23 | CCCCC(=O)O | inactive
24 | CCCCCCCCCCCO | inactive
25 | O=C([O-])CCCCCCC(=O)[O-].[H+].[H+] | inactive
26 | CCCCCCCCCC(=O)[O-].[H+] | inactive
27 | CCCCC=O | inactive
28 | O=C([O-])CCCCCCCC(=O)[O-].[H+].[H+] | inactive
29 | CCCCCCCC(=O)[O-].[H+] | inactive
30 | CCCCCCCCCO | inactive

Target: T4, Or5p57 (Mus musculus) (UniProt Q8VEZ0)
T4 sequence (whole entry): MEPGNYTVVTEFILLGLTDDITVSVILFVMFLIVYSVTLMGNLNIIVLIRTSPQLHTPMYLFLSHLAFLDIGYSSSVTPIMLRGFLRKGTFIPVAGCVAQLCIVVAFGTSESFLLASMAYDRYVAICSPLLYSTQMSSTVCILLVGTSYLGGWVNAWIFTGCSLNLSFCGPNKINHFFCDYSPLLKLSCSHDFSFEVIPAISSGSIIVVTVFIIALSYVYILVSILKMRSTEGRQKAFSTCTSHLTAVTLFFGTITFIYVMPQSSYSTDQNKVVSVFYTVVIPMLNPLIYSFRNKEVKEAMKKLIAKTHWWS
Conditions: stereoisomer not certain
Outline: as §1

Row | SMILES | odorant receptor agonist call
31 | CCCCCCCO | active
32 | CCCCCCO | active
33 | CCCCC(=O)O | inactive
34 | O=C([O-])CCCCCCC(=O)[O-].[H+].[H+] | inactive
35 | O=C([O-])CCCCC(=O)[O-].[H+].[H+] | inactive
36 | O=C([O-])CCCCCCCC(=O)[O-].[H+].[H+] | inactive
37 | CCCCCCCC(=O)[O-].[H+] | inactive
38 | CCCCCCCCCO | inactive

Target: T5, Or5p80 (Mus musculus) (UniProt Q8VG42)
T5 sequence (whole entry): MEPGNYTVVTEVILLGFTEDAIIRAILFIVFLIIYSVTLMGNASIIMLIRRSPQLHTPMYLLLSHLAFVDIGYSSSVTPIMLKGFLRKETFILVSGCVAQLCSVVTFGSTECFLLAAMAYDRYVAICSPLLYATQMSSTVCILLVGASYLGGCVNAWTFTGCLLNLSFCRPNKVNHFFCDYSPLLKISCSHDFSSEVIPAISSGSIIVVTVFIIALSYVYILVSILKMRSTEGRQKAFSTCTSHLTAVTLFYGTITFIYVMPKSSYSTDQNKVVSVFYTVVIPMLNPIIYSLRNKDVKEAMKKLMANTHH
Conditions: stereoisomer not certain
Outline: as §1

Row | SMILES | odorant receptor agonist call
39 | CCCCCCCO | inactive
40 | CCCCCCO | inactive
41 | CC(C)=CCCC(C)=CCO | inactive
42 | CCCC(C)=O | inactive
43 | CCCCC(=O)O | inactive
44 | CCCCCCCCCC(=O)[O-].[H+] | inactive
45 | CCCCCCCC(=O)[O-].[H+] | inactive
46 | CCCCCCCCCO | inactive

Target: T6, Or7a40 (Mus musculus) (UniProt Q9JHB2)
T6 sequence (whole entry): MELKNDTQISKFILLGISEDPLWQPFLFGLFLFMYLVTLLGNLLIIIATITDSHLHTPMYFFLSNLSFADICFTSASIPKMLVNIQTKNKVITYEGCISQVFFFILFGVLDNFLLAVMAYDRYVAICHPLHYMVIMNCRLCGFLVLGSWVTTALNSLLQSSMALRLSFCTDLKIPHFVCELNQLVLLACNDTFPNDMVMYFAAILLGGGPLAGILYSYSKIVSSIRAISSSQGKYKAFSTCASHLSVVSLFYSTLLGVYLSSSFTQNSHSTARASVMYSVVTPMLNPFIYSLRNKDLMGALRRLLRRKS
Conditions: stereoisomer not certain
Outline: as §1

Row | SMILES | odorant receptor agonist call
47 | CCCCCCCO | inactive
48 | CCCCCCO | inactive
49 | CC(C)=CCCC(C)=CCO | inactive
50 | CCCC(C)=O | inactive
51 | CCCCC(=O)O | inactive
52 | CCCCCCCCCC(=O)[O-].[H+] | inactive
53 | CCCCCCCC(=O)[O-].[H+] | inactive
54 | CCCCCCCCCO | inactive
